Screening results from PubChem BioAssay.
A selection: hits, their analogues and other compounds. The true share with any hit is near 1.9%.
HGIII-sPLA2 inh: Blocks human group III sPLA2 activity. QFRET BODIPY PC-A2 liposome hydrolysis, fluorescence. inhibition, % at 12.2 µM. 0.56% of 370,000 active. AID 743126;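 active = inhibition above mean plus 3 SD of compounds lying within the high and low control bounds, cut at about 19% in these data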;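 also: 0% = median of test compound wells and 100% = no enzyme DMSO wells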
PLC-beta3 inh: blocks human PLC-beta3 enzyme activity; 0.18% of 370,000 active; Q01970; Purified PLC-beta3, fluorogenic substrate, fluorescence; inhibition, % at 12.2 µM; AID 720704; in the data active = inhibition above about 11%;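 also: 0% = median of compound wells on plate and 100% = full blocker control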
Arrestin-AP2 inh: inhibitors of human beta-arrestin and AP2 interaction; inhibition, % at 10 µM; 0.31% of 340,000 active; FITC-arrestin peptide / GST-AP2 beads, flow cytometry; AP2 beta2 appendage carries R879A mutation; AID 504490;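 active = inhibition above a set limit, near 3 SD of compounds lacking own fluorescence, cut at about 54% in these data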;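 also: plate controls were DMSO wells for no effect and 5 µM unlabelled arrestin peptide for full effect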
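System: GST-AP2 R879A bound to glutathione beads, E. coli-expressed. Also added: 50 nM FITC-arrestin peptide. Schedule: compound with beads 12 min RT, then probe 1 h RT. Signal: bead flow cytometry, FITC channel. Read-out basis: percent response.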
procasp3 activ: activates human procaspase-3; activation, % at 8.5 µM; recombinant procaspase-3 D3A, Ac-DEVD-pNA absorbance 405 nm; P42574; 0.11% of 330,000 active;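 active = activation above the mean of all tested compounds plus 3 SD, cut at about 21% in these data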;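 also: 0% = DMSO alone and 100% = DMSO wells spiked with extra 5 µM PC-3 D3A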
Target sequence (P42574 whole entry D9A/D28A/D175A): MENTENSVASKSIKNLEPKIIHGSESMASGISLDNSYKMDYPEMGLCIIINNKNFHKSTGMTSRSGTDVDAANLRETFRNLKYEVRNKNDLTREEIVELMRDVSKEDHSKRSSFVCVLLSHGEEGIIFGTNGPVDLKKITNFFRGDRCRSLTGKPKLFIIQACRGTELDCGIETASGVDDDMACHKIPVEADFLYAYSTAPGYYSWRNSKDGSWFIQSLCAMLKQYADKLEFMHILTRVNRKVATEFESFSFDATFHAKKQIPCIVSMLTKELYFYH
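Assay system – Procaspase-3 D3A mutant · Benchmarks – DMSO low control, extra-enzyme high control · Technique – 405 nm absorbance of p-nitroaniline, reads at 0 and 120 min · Doses – 8.5 µM nominal · Measure – % activation between DMSO and enzyme-spiked controls · Also added – Ac-DEVD-pNA chromogenic peptide substrate · Schedule – 1 h compound preincubation, 2 h substrate hydrolysis at 25 °C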
procasp7 counter: counter-screen for procaspase-3 activators: activators of human procaspase-7 | P55210 | recombinant procaspase-7, Ac-DEVD-pNA absorbance 405 nm; D23A/D198A/D206A triple mutant, cannot self-cleave; scale: DMSO 0, 5 µM enzyme 100 | activation, % at 8.5 µM | 0.093% of 330,000 active | AID 463210;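 active = percent activation above the screen-wide mean plus 3 SD, cut at about 25% in these data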
Target sequence (P55210 whole entry D23A/D198A/D206A): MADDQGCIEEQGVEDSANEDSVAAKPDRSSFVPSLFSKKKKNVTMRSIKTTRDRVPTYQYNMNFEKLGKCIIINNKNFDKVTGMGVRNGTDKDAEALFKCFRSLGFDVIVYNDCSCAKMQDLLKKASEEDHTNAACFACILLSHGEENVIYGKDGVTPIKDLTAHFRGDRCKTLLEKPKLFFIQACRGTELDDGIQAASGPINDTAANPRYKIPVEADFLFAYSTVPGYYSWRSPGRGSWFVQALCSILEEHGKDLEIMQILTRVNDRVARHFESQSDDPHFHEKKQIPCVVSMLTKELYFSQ
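System: Uncleavable procaspase-7 mutant enzyme; Amount: 2 µM procaspase-7 mutant as dispensed; Schedule: 1 h compound preincubation, 2 h substrate cleavage, 25 °C; Measured by: 405 nm absorbance of p-nitroaniline; Evaluation: percent activation from buffer-corrected 0–120 min absorbance change; Control set: low DMSO alone, high DMSO plus 5 µM PC-7.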
PLC-gamma1 inh: inhibitors of human phospholipase C gamma1 | P19174 | purified PLC-gamma1, fluorogenic substrate, fluorescence | inhibition, % at 12.2 µM | 0.84% of 370,000 active; in the data active = inhibition above about 9.5%
sPLA2 confirm: human GIII-sPLA2 inhibition, confirmation. shares compounds with HGIII-sPLA2 inh. recombinant hGIII-sPLA2, BODIPY PC-A2 QFRET fluorescence. inhibition, % at 12.2 µM. 34% of 2,000 active;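 active = mean inhibition across triplicates above the hit cutoff set in the earlier primary screen, cut at about 19% in these data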;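 also: 0% = enzyme with DMSO and 100% = DMSO wells lacking enzyme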
535nm interf: optically interferes with 535nm fluorescence in sPLA2 counter-screen. shares compounds with HGIII-sPLA2 inh. BODIPY FL product fluorescence interference, QFRET. inhibition, % at 12.2 µM. 8.5% of 2,000 active;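 active = average inhibition above the solvent-only control mean plus 3 SD, cut at about 6% in these data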;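 also: 0% = DMSO with substrate plus product and 100% = DMSO with substrate alone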
535nm interf DR: interferes with 535nm fluorescence in dose response counter-screen | IC50, µM | BODIPY FL product fluorescence interference, cell-free | 240 tested, under 10 active | shares compounds with HGIII-sPLA2 inh;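 active = IC50 at or below 10 µM; inactive = IC50 above 10 µM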
An asterisk follows results filed as active; i = inactive; / = no result given.

SMILES	HGIII-sPLA2 inh	PLC-beta3 inh	Arrestin-AP2 inh	procasp3 activ	procasp7 counter	PLC-gamma1 inh	sPLA2 confirm	535nm interf	others
O=C1C(=Cc2cccc(Cl)c2)CCc2ccccc21	21*	0	/	/	/	1	-1	-3
Cc1cc(S(=O)(=O)N2CCCCC2)ccc1OCC(=O)Nc1ccccc1	-5	-7	27	7	5	-3	/	/
CCc1ccccc1NC(=O)CCS(=O)(=O)c1ccc(C)cc1	20*	1	4	9	4	2	-2	-4
CCc1cc2c3c(c1)C(C)CC(C)(C)N3C(=O)C2=O (stereo not given)	27*	-115	4	3	-7	-5	12	-4
O=C(Nc1ccc2c(c1)OCCO2)C(c1ccccc1)n1c(=O)c(-c2ccco2)nc2ccccc21 (stereo not given)	5	-26	/	/	/	-17	/	/
CCCOc1ccc(C(=O)NNC(=S)NC(=O)c2ccco2)cc1	31*	-16	-3	-12	-13	1	34*	-8	535nm interf DR=>122
COc1ccc(CNC(=O)c2ccc(S(=O)(=O)N3CC(C)CC(C)C3)cc2)cc1OC (stereo not given)	-1	-4	1	/	/	1	/	/
COc1cccc(O[C@H]2C=C[C@@H](c3ccccc3)O[C@@H]2CO)c1	-4	3	/	/	/	0	/	/
CCOC(=O)c1sc(NC(C)=O)nc1C	23*	-1	24	-11	-6	-1	3	-8
COc1cccc(N=NC2C(=O)N(C(N)=S)N=C2C)c1 (stereo not given)	23*	10	18	-5	-3	9	14	-2
S=c1[nH]nc(Cc2cccc3ccccc23)o1	24*	-6	-18	1	-15	-1	14	3
COc1ccc(CN(C(=S)Nc2ccccc2)C2CC(=O)N(c3ccc(F)cc3)C2=O)cc1 (stereo not given)	-10	5	6	-5	-14	3	/	/
C=CCN=c1scc(-c2ccco2)n1/N=C/c1ccc(O)c(O)c1O	24*	-12	25	-28	-27	-3	37*	-1	535nm interf DR=>122
COc1cc(C(=O)Nc2cccc(-c3nc4cc(C)ccc4o3)c2)cc(OC)c1OC	19*	-4	8	-1	-14	-90	-17	-24
CCCC(C(=O)NC1CCCC1)N(CC1CCCO1)C(=O)CNS(=O)(=O)c1ccc(F)cc1 (stereo not given)	-2	-4	16	8	-6	1	/	/
O=C(Cc1ccc(Cl)cc1)Nc1ccccc1N1CCN(C(=O)c2ccccc2)CC1	-3	-4	7	3	9	1	/	/
Cc1n[nH]c(=S)n1/N=C/c1ccccc1OCc1ccc(Cl)cc1Cl	20*	1	-2	5	-4	1	17	5
O=C(Nc1ccc(F)cc1)OCCCN1C(=O)CCC12CCCCC2	4	3	/	/	/	2	/	/
O=C(NCCCc1ccccc1)[C@H](Cc1c[nH]c2ccccc12)NC1(C(=O)NCCc2c[nH]c3ccccc23)CCOCC1	-83	3	/	/	/	4	/	/
CCN(CC)C(=O)CC[C@@H]1CC[C@]2(CCCN(C(=O)C(C)(C)C)C2)O1	1	2	/	/	/	-1	/	/
CC1(C)Cc2c(sc(NC(=O)COc3cccc4ccccc34)c2C#N)C(C)(C)N1	-1	-9	3	2	0	8	/	/
Cc1nc2ccc(NC(=O)c3ccccc3)cc2s1	14	-10	-4	-1	-11	-3	/	/
Cc1ccc(-c2cc(Cc3ccccc3)c(=O)[nH]n2)cc1	-4	2	10	9	1	1	/	/
COC(=O)[C@]12C[C@H](CC(=O)NCc3ccc(C)o3)C(=O)N(Cc3cccc4ccccc34)C1=C[C@H](C1CCCC1)O[C@@H]2C	-13	0	/	/	/	1	/	/
CCOc1ccc(CSC(=N)N)cc1[N+](=O)[O-]	22*	3	-4	-1	0	1	2	0
SMILES	HGIII-sPLA2 inh	PLC-beta3 inh	Arrestin-AP2 inh	procasp3 activ	procasp7 counter	PLC-gamma1 inh	sPLA2 confirm	535nm interf	others
CCC(C)(NC(=O)c1ccccc1)C(=O)O (stereo not given)	23*	-4	/	2	-5	7	2	-6
CC(COc1cccc(OC(F)(F)F)c1)CN1CCC(C(O)(c2ccccc2)c2ccccc2)CC1 (stereo not given)	-20	0	/	/	/	-1	/	/
CN(C)c1ccc(-c2cc(O)c3ncccc3c2)cc1	27*	-103	-3	-1	-4	-113	18	-7
CC(C)(C)c1cc(Cl)c(O)c(NC(=S)NC(=O)c2cccnc2)c1	25*	-5	1	6	-16	4	23*	1
O=C1OCC2=Nc3cccc4cccc(c34)N12	14	-16	/	/	/	-10	/	/
Cc1csc(N(C(=O)Cc2ccccc2F)c2ccccc2)n1	20*	1	-8	5	8	4	-3	-12
CCOC(=O)Cn1c(=O)c2c(nc(N3CCCCC3)n2C)n(C)c1=O	20*	9	-30	-3	13	1	-3	-6
c1cc2c3c(cccc3c1)NC1(CCCC1)N2	24*	-11	53	/	/	-6	20*	3
Cc1c(C(=O)NCc2ccccn2)oc2ccc(S(=O)(=O)N3CCC4(CC3)OCCO4)cc12	-9	0	53	1	-5	0	/	/
COc1ccc(NC(=S)NCc2ccc3c(c2)cc(C)n3C)cc1	22*	-12	4	3	8	-4	2	-2
O=C(/C=C/c1ccco1)NC(=S)NNC(=O)c1ccco1	31*	-16	14	7	-4	-13	16	4
C=CCn1c(=NC(=O)c2sc3ccccc3c2Cl)sc2cc(S(N)(=O)=O)ccc21	/	/	9	-4	-1	/	/	/
CCCOc1ccc(C(=O)NNC(=S)NC(=O)c2ccccc2[N+](=O)[O-])cc1	21*	-5	-7	-2	7	0	31*	-4
COC(=O)C1=C(C)N(Cc2cccc(C(F)(F)F)c2)C(=NCc2ccc3c(c2)OCO3)NC1c1cccc(F)c1 (stereo not given)	-4	4	/	/	/	2	/	/
Cc1ccc(C)c(NC(=O)NNC(=O)c2cc3ccccc3cc2O)c1	22*	-140	-4	4	-2	-86	22*	3
O=C(NNC(=O)c1ccc(S(=O)(=O)N2CCCCC2)cc1)c1ccc(F)cc1	-12	-3	15	8	3	3	/	/
